PMI activator = activators of human phosphomannose isomerase; P34949; purified human PMI, coupled resazurin fluorescence, 20 min; hits give high values; 1 = vehicle control, 0 substrate-free wells; activation factor at 20 µM; AID 1214; 190,000 compounds, 0.005% hits;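 active means activation factor of 2 or more at 20 µM, relative to plate controls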
Target sequence (P34949 whole entry, looked up): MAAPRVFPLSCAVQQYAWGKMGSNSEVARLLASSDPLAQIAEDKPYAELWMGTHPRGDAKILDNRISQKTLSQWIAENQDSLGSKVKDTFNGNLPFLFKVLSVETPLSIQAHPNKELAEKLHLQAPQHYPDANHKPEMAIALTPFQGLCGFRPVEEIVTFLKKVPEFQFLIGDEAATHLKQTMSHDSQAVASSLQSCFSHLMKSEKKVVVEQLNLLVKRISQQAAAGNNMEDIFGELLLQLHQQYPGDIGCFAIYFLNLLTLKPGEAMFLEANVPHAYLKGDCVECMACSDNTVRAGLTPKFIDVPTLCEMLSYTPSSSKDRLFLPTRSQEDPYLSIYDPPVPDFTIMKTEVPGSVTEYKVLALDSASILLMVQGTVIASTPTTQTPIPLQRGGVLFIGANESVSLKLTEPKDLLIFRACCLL
PMI act hi M6P = PMI (human) activation, high substrate. P34949. coupled PMI enzyme assay, resazurin fluorescence, 20 min; hits give high values; 1 = untreated enzyme, 0 = substrate-free blank. activation factor at 20 µM. 190,000 compounds, 0.34% hits;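 active means activation factor of 2 or more at 20 µM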
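Material: human phosphomannose isomerase with PGI, G6PDH, diaphorase coupling enzymes; amount: PMI at 15 ng/mL final; also added: Mannose-6-phosphate 1.0 mM (near-saturating) plus 0.22 mM NADP+; incubation: enzyme reaction with compound 20 min at room temperature; signal: resorufin fluorescence (Ex 544/Em 590 nm) from resazurin via diaphorase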
Rad51 HR inh = Rad51 (human) homologous recombination inhibition. Q06609. hRad51 DNA strand exchange, fluorescence dequenching. inhibition, % at 10 µM. 200,000 compounds, 0.085% hits;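 active means inhibition above 40% at the single screening dose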;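 further: 0% = DMSO control wells and 100% = blanks with heterologous ssDNA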
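System: hRad51 filaments on single-stranded DNA; reagent: Fluorescein- and BHQ1-tagged 47-mer duplex; compound dosing: one concentration, 10 µM final; timing: filaments 15 min 37 °C, then compound 30 min; measured by: fluorescein emission 520 nm, excitation 485 nm; benchmarks: per-plate controls and blanks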
m-calpain inh = calpain II (pig) inhibition; inhibition, % at 16 µM; purified calpain II, fluorogenic peptide substrate, 30 min; 220,000 compounds, 0.37% hits;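 active means inhibition above about 50%, limit read from the data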
HMGR II inh = inhibitors of class II HMG-CoA reductase from Enterococcus faecalis | purified E. faecalis HMGR, NADPH absorbance 340 nm kinetic | 190,000 compounds, 0.41% hits | inhibition, % at 10 µM;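 active means inhibition above a set limit, the median over all tested compounds plus 3 SD, cut at about 9.5% in these data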;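 further: enzyme runs in reverse so mevalonate oxidation gives rising NADPH absorbance; 0% = complete reaction with DMSO and 100% = background rate lacking mevalonate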
Numbers without * were called inactive; nt = no result given. In the library only some 1.1% were active in any assay of this set; here they are far more common.

SMILES	PMI activator	PMI act hi M6P	Rad51 HR inh	m-calpain inh	HMGR II inh
COc1ccc2oc(=O)c(/C(C)=N/Nc3ccccc3)cc2c1	1.9	2.5*	-3.4	-58.5	3.5
Cc1ccccc1N/N=C/c1ccc(C#N)cc1	1.6	2.4*	-22.9	2.1	6.4
COc1ccc(N=Nc2nc3cc(Br)c(Br)cc3n2C)c(OC)c1	1.6	2.1*	-297.4	-39.9	-6.5
N#CCNc1ccc([N+](=O)[O-])cc1C#N	nt	nt	-1.6	10.5	nt
CC(C)(C)NC(=O)/C(=C\c1ccco1)NC(=O)c1cccs1	0.9	1	-0.9	-0.5	10.6*
O=C1c2ccccc2C(=O)N1CSc1nnnn1-c1ccccc1	1	0.9	-5.3	-0.6	-5.7
Cc1cc(C)nc(N/N=C/C2=C(O)CC(c3ccccc3)CC2=O)n1 (stereo not given)	nt	nt	nt	2.1	nt
c1ccc(Cn2nnnc2C(c2ccccc2)N2CCN(c3nc4ccccc4s3)CC2)cc1 (stereo not given)	0.9	0.9	-3.7	4.7	-0.2
Nc1ccc(C(CC(=O)O)n2cccc2)cc1 (stereo not given)	0.9	0.8	-4.2	-1.8	-0.4
Cc1cc(C)c2c(c1)/C(=c1/sc3n(c1=O)CN(c1ccccc1)CN=3)C(=O)N2	nt	nt	5.9	-83.0	nt
N#C/C(=C\c1cc2ccccc2nc1N1CCOCC1)C(=O)Nc1ccc(N2CCOCC2)cc1	0.9	0.9	-8.8	-10.6	-5.5
Nc1c(C(=O)Nc2nc3ccccc3s2)sc2nc(-c3cccs3)ccc12	0.9	0.9	-351.5	-133.8	-3.9
C/C(=N\Nc1cccc(C(F)(F)F)c1)c1ccc(O)cc1	1.6	2.1*	6.4	-20.1	-9.5
CC(C(=O)Nc1ccccc1Oc1ccccc1)c1ccccc1 (stereo not given)	1	1	22.4	52.3*	1.8
CC1CCCCC12NC(=S)N(c1ccccc1)N2 (stereo not given)	nt	nt	7.5	28.6	nt
CC(C)(C)C(=O)Nc1cc(C(F)(F)F)ccc1-n1ccnc1	1.1	1.1	-2.2	-18.3	12.8*
C(=C\c1ccccc1)/C=N/N1CCN(Cc2ccccc2)CC1	0.9	0.9	2.0	50.1*	-4.3
CCN(CC)c1ccc(NC(=O)CCCOc2cccc(C)c2)cc1	1	0.9	41.5*	4.1	-1.3
COc1cc(CN2CCNC(=O)C2CC(=O)N(Cc2nccn2C)C(C)C)cc(OC)c1 (stereo not given)	nt	nt	14.1	-3.5	nt
O=c1c2ccccc2nnn1CSc1ccc2ccccc2n1	1	1.1	9.9	15.6	-5.0
Cc1nnc(Sc2cc(NCCO)c([N+](=O)[O-])c3nonc23)s1	1	0.8	22.4	82.3*	-3.4
COc1ccc(-n2c(=O)c3ccccc3n(Cc3ccccc3F)c2=O)cc1OC	0.9	1	3.7	-45.2	-3.3
CC1CCCC(C)N1S(=O)(=O)c1ccc(NC(=O)CCn2cnc3ccccc3c2=O)cc1 (stereo not given)	0.9	1	126.2*	28.6	-2.0
O=S(N1CCc2ccccc21)C12CC3CC(CC(C3)C1)C2 (stereo not given)	1.2	1.2	-3.0	102.8*	1.5
COc1cccc(-c2cc(C(=O)N3CCCc4ccccc43)no2)c1	0.9	0.8	3.6	-11.4	-7.9
SMILES	PMI activator	PMI act hi M6P	Rad51 HR inh	m-calpain inh	HMGR II inh
CC(C)S(=O)(=O)c1cnc(-c2cccnc2)nc1N	nt	nt	-1.1	-4.0	nt
COc1ccc(NC(=O)C(C/C=C(/C)Cl)C(C)=O)cc1 (stereo not given)	1	1	-6.8	21.7	-6.3
O=C(c1ccc(COc2ccccc2[N+](=O)[O-])o1)N1CCCCCC1	1	0.9	8.1	-34.2	11.6*
CCOC(=O)c1ccc(-n2ccnc2)c(NC(=O)c2ccc(C(C)(C)C)cc2)c1	1	1	-8.6	-7.5	-1.3
Cn1c(NCc2ccccc2)nc2c1c(=O)n(Cc1ccc(Br)cc1)c(=O)n2C	0.8	0.8	-2.4	77.5*	-6.2
Cc1c(NS(=O)(=O)c2ccc(Br)s2)c(=O)n(-c2ccccc2)n1C	0.9	1	0.7	-8.1	10.4*
O=C(Nc1ccc(OC(F)F)cc1)Nc1cccc(C(F)(F)F)c1	0.9	0.9	5.4	-26.8	0.5
CC[n+]1c(/C=C(\C)SC)sc2ccccc21	1.5	2*	-4.8	24.1	-0.1
Cc1nn2c(C(F)(F)F)cc(-c3ccc(Cl)cc3)nc2c1C(=O)N1CCOCC1	0.9	0.9	4.4	-25.5	17.2*
CC(C)[C@H](NC(=O)[C@H](CCCN=C(N)N)NC(=O)NC(Cc1ccccc1)C(=O)O)C(=O)NC(C=O)CCCN=C(N)N (stereo not given in full)	1	1.1	0.4	51.1*	-3.8
CCN1CCN(C(c2cccs2)C(C)NS(=O)(=O)c2ccccc2)CC1 (stereo not given)	0.9	0.9	8.0	56.8*	-0.4
O=[N+]([O-])/C(C(=C(Cl)Cl)N1CCN(Cc2ccccc2)CC1)=C1\NCCN1Cc1ccc(Cl)nc1	1.1	1	-100.8	-15.0	-4.3
Oc1cc(O)c2c(c1)O[C@H](c1ccc(O)c(O)c1)[C@@H](O)C2	nt	nt	4.9	-5.0	nt
CCC(=O)n1nc(-c2ccc(Cl)cc2)nc1N	0.9	0.9	10.7	-30.5	-4.5
O=C1CCCC2=C1C(c1ccccc1)CC(=O)N2c1ccc(F)cc1F (stereo not given)	1	0.9	7.8	-17.7	12.4*
CC1(C)CC(=O)c2cnc3c(C#N)cnn3c2C1	1	0.9	-34.4	-39.2	-5.7
Cc1c(NS(=O)(=O)c2ccc3c(c2)n(C)c(=O)n3C)c(=O)n(-c2ccccc2)n1C	1.1	1.2	0.9	-42.5	1.2
COc1ccccc1Nc1nc(-c2c(C)[nH]c3ccccc23)cs1	1.2	2*	-3.1	-16.2	3.3
O=C(N[C@@H](Cc1ccccc1)C(=O)OCc1ccccc1)c1nc[nH]c1C(=O)NCc1ccccc1	0.7	0.7	-1.9	27.8	0.2
COc1ccc(-c2cc(C(=O)N3CCCc4ccccc43)no2)cc1	0.8	0.9	nt	52.9*	-7.2
Cc1ccc(-c2ccc([C@H]3[C@@H]4C=CCC[C@@]4(C)C(=O)N3Cc3ccccc3)c(F)c2)cc1	nt	nt	5.0	66.3*	nt
Cc1ccc(-c2noc(C3CCCN(C(=O)c4ccc(F)cc4F)C3)n2)cc1 (stereo not given)	1	1	5.5	-13.1	-1.1
COc1ccc(-c2csc(NC(=O)CSc3nc(C)nc4sc(C(=O)O)c(C)c34)n2)cc1	nt	nt	nt	-1.8	nt
Cc1onc(C(=O)NCc2ccccn2)c1[N+](=O)[O-]	1	1	0.7	-17.9	-0.8
Cc1[nH]nc2c1C(=O)CC(C)(C)C2	0.9	0.9	10.0	-10.1	1.0
Cc1nc2sc(C(N)=O)c(N)c2c(C)c1CC(=O)c1ccccc1	1.7	2*	-2.8	-0.6	-4.0
